Pf gamet viab – inhibitors of late stage P. falciparum gametocyte viability; P. falciparum stage V gametocytes, ATP luminescence, 24 h; inhibition, % at 10.9 µM; 150,000 compounds, 0.065% hits; AID 743093;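 active = inhibition above the mean plus 3 SD of compounds within the control limits, set per campaign, cut at about 38% in these data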
ROMK mod – modulators of human ROMK potassium channel | B-score at 10 µM | Tet-inducible ROMK, thallium flux fluorescence; actives lie on both sides | 130,000 compounds, 2% hits;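 active = signal ratio slope over the read window, or its plate-corrected B-score, at least 3 SD from the plate mean, either direction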;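 note: B-score of the F/F0 ratio slope over 7 to 12 s after thallium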
Target sequence (P48048 whole entry, looked up): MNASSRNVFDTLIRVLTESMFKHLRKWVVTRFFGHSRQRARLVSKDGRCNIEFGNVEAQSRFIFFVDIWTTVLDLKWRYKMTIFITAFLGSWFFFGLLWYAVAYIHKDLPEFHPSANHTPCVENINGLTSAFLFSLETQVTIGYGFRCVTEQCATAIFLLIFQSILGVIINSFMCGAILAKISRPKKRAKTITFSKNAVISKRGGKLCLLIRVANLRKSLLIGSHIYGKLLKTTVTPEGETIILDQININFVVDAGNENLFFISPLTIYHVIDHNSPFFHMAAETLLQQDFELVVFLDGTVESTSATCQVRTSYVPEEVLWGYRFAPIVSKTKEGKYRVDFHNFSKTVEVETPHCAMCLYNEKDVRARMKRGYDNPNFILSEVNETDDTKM
Calb biofilm kill – mixture kills Candida albicans biofilm cells; C. albicans biofilm persisters + clotrimazole, fluorescence viability; primary screen in compound mixtures of four per well; inhibition, % at 7.6 µM; 120,000 compounds, 0.02% hits; AID 1242;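 active = inhibition above 30.3% in the primary screen of four-compound pools, then above 30% when the compound was retested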;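 note: compounds exposed to preformed 24 h biofilms for 48 h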
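Probe or stimulus – Clotrimazole 50 µg/mL co-treatment · System – C. albicans biofilms · Schedule – 24 h biofilm formation, then 48 h compound exposure, 37 °C · Evaluation – percent inhibition of biofilm viability · Technique – 2-h Alamar Blue fluorescence, 535/590 nm excitation/emission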
ROMK hit retest – confirmation of human ROMK potassium channel modulators | normalized thallium flux (F/F0 slope) at 10 µM | 3,000 compounds, 54% hits | AID 1917 | shares compounds with ROMK mod | ROMK thallium flux, fluorescence ratio; active compounds read low;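 active = Flux at 10 µM at least 3 SD below or above vehicle control mean in one or both replicates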
A number is an active result; - = inactive; ? = inconclusive; . = no result given. This excerpt belongs to a sample that is enriched for hits.

SMILES | Pf gamet viab | ROMK mod | Calb biofilm kill | ROMK hit retest
CC(C)(C)NC(=O)COC(=O)c1ccccc1Oc1ccccc1 | - | . | - | .
CCOC(=O)c1c(-c2ccc(-c3ccccc3)cc2)csc1NC(=O)C1C2CCC(O2)C1C(=O)O (stereo not drawn) | - | . | . | 0.11
O=C(CCCn1cc([N+](=O)[O-])cn1)N1CCCCC1 | - | - | - | .
CCOc1ccc(N2C(N)=NC(N)=NC2(C)C)cc1 | - | - | . | .
O=c1[nH]c(CSc2nnc(Cc3ccccc3)o2)nc2ccccc12 | - | - | - | .
CCNc1ccc(S(=O)(=O)N(C)C)cc1NCC(=O)Nc1ccccc1F | . | - | - | .
NC(N)=Nc1nc(-c2ccccc2)c2cc(F)ccc2n1 | - | -3.7 | - | 0.06
N=c1c2c(-c3ccccc3)c(-c3ccccc3)n(Cc3ccccc3)c2ncn1CCCn1ccnc1 | . | -4.4 | . | 0.05
O=C(/C=C/c1ccc(F)cc1)NCC1(c2ccccc2)CCOCC1 | - | - | - | .
COc1ccc(Cc2n[nH]c(=S)n2NC(=O)Nc2ccc(Cl)c(Cl)c2)cc1 | - | . | - | .
CCOc1cc2[nH]c(=S)n(CCC(=O)NCc3ccco3)c(=O)c2cc1OCC | - | - | - | .
CCC(CO)NCC(O)COCc1ccc2c(c1)OCO2 (stereo not drawn) | . | - | - | .
Cc1nc(-c2ccc(S(=O)(=O)Oc3ccccc3Cl)s2)cs1 | - | . | - | .
O=C1NC(=O)/C(=C/c2ccccc2OCc2ccccc2)S1 | - | - | - | .
O=C(NCc1n[nH]c(=S)n1-c1ccc(Br)cc1)c1cccs1 | - | - | - | .
Cc1cc(OCC(=O)N(C(C)C)C(C)C)cc(C)c1Br | - | - | - | .
CC1CCN(C(=S)NCCc2ccccc2)CC1 | - | . | . | .
CC(=O)Nc1ccc(/C=N/NC(=O)c2cccc(S(=O)(=O)N3CCOCC3)c2)cc1 | - | - | - | .
c1ccc2c(-c3cc(C4CCNCC4)[nH]n3)cccc2c1 | - | -4.4 | - | 0.064
CCCCN(C(=O)/C=C/c1ccco1)c1c(N)n(CCC)c(=O)[nH]c1=O | - | - | - | .
O=C(NCc1ccco1)C1CC(c2ccc(Cl)cc2)=NO1 (stereo not drawn) | - | 4.6 | - | -
c1cncc(C2OCC3(CO2)COC(c2cccnc2)OC3)c1 (stereo not drawn) | - | - | - | .
O=C(Nc1ccccc1)N(C1=NCCCCS1)c1ccccc1 | . | . | . | -
Nc1nc(SCC(=O)Nc2ccc(OCc3ccccc3)cc2)n[nH]1 | - | . | - | .
CCOc1cc2c(C)cc(=O)oc2cc1Cl | - | - | . | .
SMILES | Pf gamet viab | ROMK mod | Calb biofilm kill | ROMK hit retest
CCCc1nnc(SCC(=O)N2CCOCC2)n1C | . | . | - | .
CCCc1ccc(O)c(N=Cc2cc(Br)cc(OCC)c2O)c1 | - | - | - | -
CC(C)(C)C(=O)O/N=C(\N)c1ccc(-c2csnn2)cc1 | - | . | - | .
O=[N+]([O-])c1ccc2c(c1)/C(=N\O)c1ccccc1-2 | - | -2.9 | - | ?
Cn1c(=O)c2c([nH]c(=O)n2C)n(Cc2ccccc2)c1=O | - | . | . | .
Oc1ccc(C=NC2CCCCC2)cc1 | . | . | - | .
O=c1c2ccccc2nc2n1C(CSc1ccccc1)CS2 (stereo not drawn) | - | - | - | .
COc1cc(CN2CCN(C(=O)CC(C)C)CC2)cc(OC)c1OC | . | . | . | -
COC(=O)/C(=C/c1cn(C(C)=O)c2ccccc12)[N+](=O)[O-] | - | - | - | .
CCOC(=O)CSC1=C(C#N)C(c2ccccc2OCC)C(C#N)C(=O)N1 (stereo not drawn) | . | 3.2 | . | -
Cc1nn2c(NCCN(C)C)c3c(nc2c1-c1ccccc1)CCCC3 | - | - | - | .
Cc1ccccc1-n1c(C)nnc1SCc1cc(=O)oc2ccc3ccccc3c12 | - | . | - | .
CSc1nc2sc3c(c2c(=O)n1C1CCCCC1)CCN(C)C3 | . | - | . | .
CCOC(=O)Cn1nnnc1C(CC)N(Cc1cccs1)Cc1cc2cc(C)ccc2[nH]c1=O (stereo not drawn) | - | -4 | . | -
C=C1C(=O)[C@@]23[C@H](O)C[C@@H]4C(C)(C)CC[C@H](O)[C@@]4(C)[C@@H]2CC[C@@H]1[C@H]3O | . | - | - | .
OCC1(CCOc2ccccc2)CCN(C2Cc3ccccc3C2)CC1 | - | -3 | - | 0.058
CCCCOC(=O)Cn1c(=N)n(CCN2CCOCC2)c2ccccc21 | - | . | . | .
CC(C)c1ccc(/C=N/NC(=O)c2cccc(S(=O)(=O)N3CCOCC3)c2)cc1 | - | 0.8 | - | -
Cc1ccc(-n2c(-c3ccc(Br)cc3)c[n+]3c2CCc2ccc4cccnc4c2-3)cc1 | . | . | . | 0.034

From PubChem BioAssay
